In the library only some 3% were active in any assay of this set; here they are far more common.
Apaf-1 inh: human Apaf-1 inhibition. reconstituted apoptosome caspase-3 activity, DEVD-Rh110 fluorescence. 330,000 compounds, 0.71% hits. inhibition, % at 20 µM. AID 489030. O14727; active means inhibition of at least 40% at 20 µM;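 further: plate controls were DMSO wells for no effect and DEVD-CHO caspase inhibitor wells for full effect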
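System: Apoptosome proteins | Medium: Hepes pH 7.5 with detergent and BSA | Also added: Cytochrome c trigger plus (Z-DEVD)2-Rh110 caspase-3 substrate | Incubation: 30 min compound preincubation, 50 min activation, room temperature | Detection: Rhodamine 110 fluorescence at Ex 480/Em 540 nm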
UCH37 DUB inh: inhibitors of human deubiquitinating enzyme UCH37; 330,000 compounds, 0.33% hits; purified proteasome/UCH37, Ub-AMC cleavage fluorescence; inhibition, % (concentration not given with the values); Q9Y5K5;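 active means mean inhibition over replicate wells above about 20%, limit read from the data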;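 further: 0% = compound-free wells with enzyme and 100% = wells lacking proteasome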
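Material: human UCH37 enzyme supplied as purified proteasome complex. Measure: % inhibition of Ub-AMC cleavage fluorescence. Medium: pH 7.4 Tris-HCl (50 mM) with ovalbumin, ATP-MgCl2, DTT. Times: 30 min preincubation with enzyme, 25 min cleavage at room temperature. Detection: AMC fluorescence intensity at 355/460 nm.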
MEKK2mut PB1 HTS: signal of MEK5 binding to mutant human MEKK2 PB1 domain; bead flow cytometry, Alexa488-MEK5 binding to MEKK2 mutant; percent response, % at 10 µM; 290,000 compounds, 0.35% hits; AID 1530; in the data active means percent response above about 24%, passing the limit was not always enough
MEKK2 WT-MEK5: raises or lowers MEK5 binding to wildtype human MEKK2 PB1 domain. Q9Y2U5. bead flow cytometry, Alexa488-MEK5 binding to MEKK2 WT; actives lie on both sides. binding response (% of control), % at 10 µM. 290,000 compounds, 1.1% hits. AID 1531; in the data active means binding response below about 67% or above about 130%
UBC13 polyUb: human UBC13 polyubiquitination inhibition. P61088. UBC13 polyubiquitin chain formation, TR-FRET. inhibition, % at 20 µM. 330,000 compounds, 0.47% hits; in the data active means inhibition above about 45%, passing the limit was not always enough
Target sequence (P61088 whole entry, looked up): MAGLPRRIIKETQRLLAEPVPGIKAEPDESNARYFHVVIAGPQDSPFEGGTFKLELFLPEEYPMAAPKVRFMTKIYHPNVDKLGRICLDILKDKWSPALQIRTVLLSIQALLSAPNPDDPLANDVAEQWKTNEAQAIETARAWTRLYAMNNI
MEKK3 PB1 HTS: MEKK3-MEK5 PB1 interaction, increase or decrease | 290,000 compounds, 1.4% hits | bead-based flow cytometry, Alexa488-MEK5 binding to MEKK3; actives lie on both sides; 0 = blocked by unlabeled MEK5, 100 = vehicle | binding response (% of control), % at 10 µM | Q99759 | AID 1529;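 active means binding response more than 3 SD above or below the average of its plate-row segment, actives on both sides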;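 further: Alexa488 bead fluorescence after subtracting the streptavidin-only scavenger bead signal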
Target sequence (Q99759 whole entry, looked up): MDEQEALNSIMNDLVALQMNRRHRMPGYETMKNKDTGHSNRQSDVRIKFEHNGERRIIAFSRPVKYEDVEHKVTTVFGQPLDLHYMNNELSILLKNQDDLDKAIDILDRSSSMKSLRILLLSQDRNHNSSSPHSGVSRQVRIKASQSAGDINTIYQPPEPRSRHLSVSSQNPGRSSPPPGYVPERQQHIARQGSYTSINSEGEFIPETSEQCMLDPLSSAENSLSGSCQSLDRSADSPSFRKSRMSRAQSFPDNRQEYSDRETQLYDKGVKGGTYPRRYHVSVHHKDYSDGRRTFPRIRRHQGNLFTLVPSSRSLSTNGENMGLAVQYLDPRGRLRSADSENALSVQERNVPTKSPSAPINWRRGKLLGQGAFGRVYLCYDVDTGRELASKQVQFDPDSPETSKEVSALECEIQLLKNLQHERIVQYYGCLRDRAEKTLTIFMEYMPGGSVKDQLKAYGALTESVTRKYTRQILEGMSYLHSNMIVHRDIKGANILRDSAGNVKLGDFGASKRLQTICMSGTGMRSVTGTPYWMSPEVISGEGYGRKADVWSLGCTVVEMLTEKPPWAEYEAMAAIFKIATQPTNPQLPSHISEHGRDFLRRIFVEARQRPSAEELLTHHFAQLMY
MEKK2wt confirm: raises or lowers MEK5 binding to wildtype human MEKK2, retest; binding response (% of control), % at 10 µM; 5,900 compounds, 2.4% hits; shares compounds with MEKK3 PB1 HTS; bead flow cytometry, Alexa488-MEK5 binding to MEKK2 WT; actives lie on both sides; in the data active means binding response below about 16% or above about 210%; inactive means in between
MEKK2mut confirm: signal of MEK5 binding to mutant human MEKK2, retest. shares compounds with MEKK3 PB1 HTS. bead flow cytometry, Alexa488-MEK5 binding to MEKK2 mutant. percent response, % at 10 µM. 5,900 compounds, 2% hits. AID 1893; in the data active means percent response mostly above about 71%, no sharp cut-off; inactive means mostly below about 38%;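 further: higher means compound restores mutant binding toward wildtype level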
MEKK3-MEK5 inh: confirmation of inhibitors of MEK5 binding to human MEKK3; 5,900 compounds, 1.8% hits; binding response (% of control), % at 10 µM; AID 1894; bead flow cytometry, Alexa488-MEK5 binding to MEKK3; active compounds read low; shares compounds with MEKK3 PB1 HTS;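 active means binding response below 72% of control, or above a set upper limit, though filed actives all read lower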;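 further: 100% = DMSO only wells and 0% = binding blocked by excess unlabeled MEK5; lower values mean stronger disruption of MEK5 binding to MEKK3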
* hit, by the source's call; i = inactive; . = not tested or not shown; ! = a repeat was not active; [ ] = dose if it differs, or a comment.

SMILES	Apaf-1 inh	UCH37 DUB inh	MEKK2mut PB1 HTS	MEKK2 WT-MEK5	UBC13 polyUb	MEKK3 PB1 HTS	MEKK2wt confirm	MEKK2mut confirm	MEKK3-MEK5 inh
C=CCNC(=O)c1ccc(-c2ccc([N+](=O)[O-])cc2)o1	-16.6	.	1.0	113.0	-13.1	194.0*	103.0	-6.0	101.0
COC(C[C@@H](O)[C@@H](C)[C@@H](O)COCc1ccccc1)OC	2.0	4.2	3.0	97.0	-2.4	95.0	.	.	.
OC1(c2ccc(Br)cc2)CCN(Cc2cccc(Br)c2)CC1	2.7	0.6	15.0	134.0*	9.1	109.0	130.0	17.0	107.0
CC(C)n1cnc2c(NCc3ccccc3)cc(Cc3ccc(F)cc3)cc21	25.3	.	.	.	21.0	.	.	.	.
CC(C)(C)c1ccc(OCCNCc2ccccc2)cc1	3.2	4.6	13.0	122.0	18.6	101.0	.	.	.
Cc1ccc(C)c2[nH]c(=O)c(CN(CCN3CCCC3)C(=O)Nc3cccc(Cl)c3)cc12	17.5	5.5	41.0*	153.0*	23.4	110.0	154.0	35.0	103.0
COc1cc(-c2n[nH]c(=S)n2-c2cc(C(F)(F)F)ccc2Cl)cc(OC)c1OC	3.5	-1.1	0.0	108.0	-5.9	144.0*	100.0	-3.0	103.0
CCN(CC)CCN(C(=O)c1ccc2c(c1)CCCC2)c1nc2c(C)cccc2s1	30.9	3.2	29.0*	158.0*	7.9	111.0	107.0	1.0	102.0
CSc1cccc(NC(=O)/C=C/c2ccc(Cl)cc2)c1	15.5	0.3	10.0	146.0*	-17.1	107.0	126.0	12.0	107.0
CSc1cccc(NC(=S)N2CCCN(Cc3cccc(Cl)c3)C2)c1	15.4	-0.8	-11.0	112.0	0.2	105.0	.	.	.
Cc1cc(NC(=O)CN2C(=O)NC(C)(CC(C)C)C2=O)no1 (centres undefined)	-10.1	4.0	.	.	8.0	.	.	.	.
Cn1c(SCc2nc3ccccc3n2CCO)nc2ccccc21	1.9	3.0	7.0	125.0	11.2	125.0*	105.0	1.0	104.0
Cc1cccc2cc(CN(Cc3ccccc3)C(=O)N(C)C)c(=O)[nH]c12	4.4	-0.8	6.0	126.0	-0.3	127.0*	96.0	-8.0	96.0
Cc1nc(NC(=O)C23CC4CC(CC(C4)C2)C3)sc1Cc1ccc2c(c1)OCO2	9.7	3.8	30.0	147.0*	10.3	108.0	131.0	15.0	105.0
Cc1nc2sccn2c(=O)c1CCN1CCC(=C(c2ccccc2)c2ccc(F)cc2)CC1	41.8*	5.2	13.0	157.0*	29.0	120.0	123.0	4.0	101.0
Cc1ccc(-c2ccc(SCC(=O)N3CCN(c4ccccc4)CC3)nn2)cc1	-5.3	-2.1	1.0	105.0	6.9	138.0*	105.0	-3.0	102.0
C=C1CCN([C@@H](CC(C)C)C(=O)NCc2ccccc2)S(=O)(=O)c2ccccc21	7.9	-1.7	2.0	105.0	8.1	103.0	.	.	.
C=CCN1C(=O)/C(=C2/Sc3ccccc3N2CC)SC1=S	-1.0	3.0	0.0	97.0	-11.0	100.0	.	.	.
CCn1c(-c2cc(-c3ccccc3OC)nc3ccccc23)n[nH]c1=S	11.4	-14.7	1.0	110.0	-3.0	134.0*	102.0	9.0	106.0
Cc1ccc(OCc2ccc(C#N)cc2)c(C(=O)c2cc(C#N)c(=O)n(C3CC3)c2)c1	7.4	-1.0	52.0*	115.0	-0.8	107.0	101.0	-15.0	98.0
O=C(NCCCN1CCCCCC1)C1CC(=O)N(CCc2ccccc2)C1 (centres undefined)	17.4	1.3	25.0*	147.0*	40.4	81.0	154.0	25.0	94.0
O=C(CNC(=O)/C(=C\c1ccccc1)NC(=O)c1ccc(Br)cc1)OCc1ccccc1	18.4	0.6	13.0	103.0	-0.6	108.0	.	.	.
O=C1/C(=C/c2cccc([N+](=O)[O-])c2)CCc2ccccc21	13.8	1.3	-1.0	98.0	15.1	96.0	.	.	.
O=C(Nc1nccs1)c1ccc(N2C(=O)[C@@H]3[C@H](C2=O)[C@H]2C=C[C@@H]3C2)cc1	-35.2	5.7	-3.0	100.0	-5.1	98.0	.	.	.
CC1(C)CC(NCc2cccc([N+](=O)[O-])c2)CC(C)(C)N1	5.4	3.3	6.0	107.0	3.1	106.0	.	.	.
SMILES	Apaf-1 inh	UCH37 DUB inh	MEKK2mut PB1 HTS	MEKK2 WT-MEK5	UBC13 polyUb	MEKK3 PB1 HTS	MEKK2wt confirm	MEKK2mut confirm	MEKK3-MEK5 inh
O=C(C1CCC1)N1CCN(S(=O)(=O)c2cc(F)ccc2F)CC1	-5.5	0.7	.	.	2.3	.	.	.	.
O=[N+]([O-])c1ccc(N/N=C/c2sc(N3CCOCC3)nc2-c2ccccc2)c(S(=O)(=O)Nc2ccc(Cl)cc2)c1	.	.	-32.0	.	.	11.0*[inhibitor]	79.0	-9.0	82.0
CCC(C)N=C1SCC(C)(/C=N/O)S1 (centres undefined)	4.1	.	6.0	135.0*	-3.9	128.0*	91.0	-5.0	95.0
CCCNC(=O)c1ccccc1NS(=O)(=O)c1ccc2c(c1)OCCO2	0.7	-7.2	-1.0	100.0	11.0	100.0	.	.	.
COc1ccc2c(c1)[nH]c1c(N3CCSCC3)ncnc12	-2.4	-6.7	-30.0	73.0	-2.9	67.0	.	.	.
Cc1ccc(S(=O)(=O)N=Nc2c(O)[nH]c3ccccc23)cc1	6.6	4.1	6.0	121.0	-10.8	126.0*	104.0	4.0	105.0
Cc1ccccc1CN1CCN(S(=O)(=O)c2ccc(Cl)s2)CC1	6.6	3.9	8.0	116.0	-4.9	107.0	.	.	.
NC1=NC[C@H](Cc2ccc(O)cc2)N1CCCCC1CCCCC1	52.7*	3.9	20.0	184.0*[inhibitor]	73.2*	112.0	127.0	40.0	106.0
CS(=O)(=O)Nc1ccc(C2=NN(C(=O)c3ccco3)C(c3ccccc3F)C2)cc1 (centres undefined)	17.8	-4.1	-1.0	103.0	-6.5	103.0	.	.	.
CC(=O)Nc1ccc(C=NNc2ccc(S(=O)(=O)Nc3ccccc3C(=O)O)cc2[N+](=O)[O-])cc1	-0.7	18.4	.	.	-56.2	.	.	.	.
COc1ccc(CNc2ncnc3cc(Cl)ccc23)cc1OC	.	1.2	5.0	101.0	.	101.0	.	.	.
O=C(COc1ccc(F)cc1)c1c(O)cc(O)cc1O	-3.8	3.2	24.0	115.0	-2.1	132.0*	104.0	2.0	101.0
CCc1ccc(Nc2n[n+](-c3ccccc3)c(-c3ccc(N(CC)CC)cc3)s2)cc1	36.4	0.0	277.0*	65.0*	-51.9	101.0	164.0	50.0	94.0
O=C(CN1C(=O)NC2(CCCCCC2)C1=O)N1CCC(Cc2ccccc2)CC1	20.2	3.5	-1.0	3.0*[inhibitor]	3.7	3.0*[inhibitor]	99.0	-4.0	96.0
Cc1ccc(S(=O)(=O)N(C)CCCC(=O)n2nc(C)cc2C)cc1	13.1	1.4	-39.0	0.0*[inhibitor]	-8.7	0.0*[inhibitor]	103.0	-2.0	103.0

High-throughput results deposited in PubChem by several laboratories.
